# In ChEMBL document CHEMBL5058577, “EUbOPEN Chemogenomics Library 2 (Multiplex)” (2022):
# Test system: HEK-293T
# Assay: Multiplex assay against HEK293T
# Type: toxicity, cell-based
# Conditions: human
# In short: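 Cells stained live at seeding with Hoechst33342, BioTracker Green Microtubule Cytoskeleton Dye, MitoTracker Red and Annexin V Alexa Fluor 680 were imaged on a CQ1 microscope at 37°C and 5% CO2 after compound addition. Their classification by CellPathfinder machine-learning gating ran from Hoechst high-intensity objects versus normal cells, to healthy, pyknosed or fragmented nuclei among normal cells, to mitotic or apoptotic among pyknosed cells. Tubulin, mitochondrial-mass and membrane-permeability phenotypes are per cents of healthy-nucleus cells.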
# [1] = 12 h, 1 µM, compound concentration 1 uM, replicate 1
# [2] = 12 h, 1 µM, compound concentration 1 uM, replicate 2
# [3] = 12 h, 10 µM, compound concentration 10 uM, replicate 1
# [4] = 12 h, 10 µM, compound concentration 10 uM, replicate 2
# [5] = 24 h, 1 µM, compound concentration 1 uM, replicate 1
# [6] = 24 h, 1 µM, compound concentration 1 uM, replicate 2
# [7] = 24 h, 10 µM, compound concentration 10 uM, replicate 1
# [8] = 24 h, 10 µM, compound concentration 10 uM, replicate 2
# [9] = 48 h, 1 µM, compound concentration 1 uM, replicate 1
# [10] = 48 h, 1 µM, compound concentration 1 uM, replicate 2
# [11] = 48 h, 10 µM, compound concentration 10 uM, replicate 1
# [12] = 48 h, 10 µM, compound concentration 10 uM, replicate 2
compound,measurement,setting,value
COc1cc(Nc2ncc3c(n2)-c2ccc(Cl)cc2C(c2c(F)cccc2OC)=NC3)ccc1C(=O)O [ALISERTIB],Population Apoptotic (%),[1],38%
same,Population Fragmented Nuclei (%),[1],3%
same,Population Healthy Nuclei (%),[1],88%
same,Population Hoechst High Intensity Objects (%),[1],5%
same,Population Membrane Permeable-Phenotype (%),[1],0%
same,Population Mitochondria Different-Phenotype (%),[1],44%
same,Population Mitotic Cells (%),[1],61%
same,Population Normal (%),[1],94%
same,Population Pyknosed Nuclei (%),[1],7%
same,Population Tubulin-Different-Phenotype (%),[1],46%
same,Population Apoptotic (%),[2],61%
same,Population Fragmented Nuclei (%),[2],7%
same,Population Healthy Nuclei (%),[2],85%
same,Population Hoechst High Intensity Objects (%),[2],7%
same,Population Mitochondria Different-Phenotype (%),[2],69%
same,Population Mitotic Cells (%),[2],38%
same,Population Normal (%),[2],93%
same,Population Tubulin-Different-Phenotype (%),[2],49%
same,Population Apoptotic (%),[3],61%
same,Population Fragmented Nuclei (%),[3],8%
same,Population Healthy Nuclei (%),[3],74%
same,Population Hoechst High Intensity Objects (%),[3],9%
same,Population Membrane Permeable-Phenotype (%),[3],0%
same,Population Mitochondria Different-Phenotype (%),[3],80%
same,Population Mitotic Cells (%),[3],38%
same,Population Normal (%),[3],90%
same,Population Pyknosed Nuclei (%),[3],16%
same,Population Tubulin-Different-Phenotype (%),[3],68%
same,Population Apoptotic (%),[4],88%
same,Population Fragmented Nuclei (%),[4],9%
same,Population Healthy Nuclei (%),[4],72%
same,Population Hoechst High Intensity Objects (%),[4],15%
same,Population Mitochondria Different-Phenotype (%),[4],82%
same,Population Mitotic Cells (%),[4],11%
same,Population Normal (%),[4],84%
same,Population Pyknosed Nuclei (%),[4],17%
same,Population Tubulin-Different-Phenotype (%),[4],54%
same,Population Apoptotic (%),[5],50%
same,Population Fragmented Nuclei (%),[5],10%
same,Population Healthy Nuclei (%),[5],82%
same,Population Hoechst High Intensity Objects (%),[5],3%
same,Population Membrane Permeable-Phenotype (%),[5],0%
same,Population Mitochondria Different-Phenotype (%),[5],25%
same,Population Mitotic Cells (%),[5],50%
same,Population Normal (%),[5],96%
same,Population Pyknosed Nuclei (%),[5],7%
same,Population Tubulin-Different-Phenotype (%),[5],31%
same,Population Apoptotic (%),[6],47%
same,Population Fragmented Nuclei (%),[6],9%
same,Population Healthy Nuclei (%),[6],81%
same,Population Hoechst High Intensity Objects (%),[6],9%
same,Population Mitochondria Different-Phenotype (%),[6],47%
same,Population Mitotic Cells (%),[6],52%
same,Population Normal (%),[6],90%
same,Population Pyknosed Nuclei (%),[6],9%
same,Population Tubulin-Different-Phenotype (%),[6],30%
same,Population Apoptotic (%),[7],54%
same,Population Fragmented Nuclei (%),[7],8%
same,Population Healthy Nuclei (%),[7],74%
same,Population Hoechst High Intensity Objects (%),[7],6%
same,Population Membrane Permeable-Phenotype (%),[7],0%
same,Population Mitochondria Different-Phenotype (%),[7],75%
same,Population Mitotic Cells (%),[7],45%
same,Population Normal (%),[7],93%
same,Population Pyknosed Nuclei (%),[7],16%
same,Population Tubulin-Different-Phenotype (%),[7],64%
same,Population Apoptotic (%),[8],56%
same,Population Fragmented Nuclei (%),[8],12%
same,Population Healthy Nuclei (%),[8],55%
same,Population Hoechst High Intensity Objects (%),[8],34%
same,Population Membrane Permeable-Phenotype (%),[8],1%
same,Population Mitochondria Different-Phenotype (%),[8],86%
same,Population Mitotic Cells (%),[8],43%
same,Population Normal (%),[8],65%
same,Population Pyknosed Nuclei (%),[8],31%
same,Population Tubulin-Different-Phenotype (%),[8],50%
same,Population Apoptotic (%),[9],31%
same,Population Fragmented Nuclei (%),[9],14%
same,Population Healthy Nuclei (%),[9],79%
same,Population Hoechst High Intensity Objects (%),[9],3%
same,Population Membrane Permeable-Phenotype (%),[9],0%
same,Population Mitochondria Different-Phenotype (%),[9],14%
same,Population Mitotic Cells (%),[9],68%
same,Population Normal (%),[9],96%
same,Population Pyknosed Nuclei (%),[9],5%
same,Population Tubulin-Different-Phenotype (%),[9],17%
same,Population Apoptotic (%),[10],57%
same,Population Fragmented Nuclei (%),[10],16%
same,Population Healthy Nuclei (%),[10],77%
same,Population Hoechst High Intensity Objects (%),[10],15%
same,Population Mitochondria Different-Phenotype (%),[10],27%
same,Population Mitotic Cells (%),[10],42%
same,Population Normal (%),[10],84%
same,Population Tubulin-Different-Phenotype (%),[10],24%
same,Population Apoptotic (%),[11],48%
same,Population Fragmented Nuclei (%),[11],13%
same,Population Healthy Nuclei (%),[11],78%
same,Population Hoechst High Intensity Objects (%),[11],5%
same,Population Membrane Permeable-Phenotype (%),[11],0%
same,Population Mitochondria Different-Phenotype (%),[11],57%
same,Population Mitotic Cells (%),[11],52%
same,Population Normal (%),[11],94%
same,Population Pyknosed Nuclei (%),[11],7%
same,Population Tubulin-Different-Phenotype (%),[11],42%
same,Population Apoptotic (%),[12],82%
same,Population Fragmented Nuclei (%),[12],19%
same,Population Healthy Nuclei (%),[12],61%
same,Population Hoechst High Intensity Objects (%),[12],32%
same,Population Membrane Permeable-Phenotype (%),[12],4%
same,Population Mitochondria Different-Phenotype (%),[12],73%
same,Population Mitotic Cells (%),[12],17%
same,Population Normal (%),[12],67%
same,Population Pyknosed Nuclei (%),[12],19%
same,Population Tubulin-Different-Phenotype (%),[12],38%
CN1CCN2c3ccccc3Cc3ccccc3C2C1.Cl (stereo not drawn) [MIANSERIN HYDROCHLORIDE],Population Apoptotic (%),[1],23%
same,Population Fragmented Nuclei (%),[1],5%
same,Population Healthy Nuclei (%),[1],79%
same,Population Hoechst High Intensity Objects (%),[1],5%
same,Population Membrane Permeable-Phenotype (%),[1],0%
same,Population Mitochondria Different-Phenotype (%),[1],36%
same,Population Mitotic Cells (%),[1],76%
same,Population Normal (%),[1],94%
same,Population Pyknosed Nuclei (%),[1],14%
same,Population Tubulin-Different-Phenotype (%),[1],21%
same,Total Cell Count,[1],338
same,Population Apoptotic (%),[2],46%
same,Population Fragmented Nuclei (%),[2],7%
same,Population Healthy Nuclei (%),[2],77%
same,Population Hoechst High Intensity Objects (%),[2],10%
same,Population Mitochondria Different-Phenotype (%),[2],63%
same,Population Mitotic Cells (%),[2],53%
same,Population Normal (%),[2],89%
same,Population Tubulin-Different-Phenotype (%),[2],17%
same,Total Cell Count,[2],376
same,Population Apoptotic (%),[3],34%
same,Population Fragmented Nuclei (%),[3],5%
same,Population Healthy Nuclei (%),[3],81%
same,Population Hoechst High Intensity Objects (%),[3],9%
same,Population Membrane Permeable-Phenotype (%),[3],1%
same,Population Mitochondria Different-Phenotype (%),[3],45%
same,Population Mitotic Cells (%),[3],65%
same,Population Normal (%),[3],90%
same,Population Pyknosed Nuclei (%),[3],13%
same,Population Tubulin-Different-Phenotype (%),[3],40%
same,Total Cell Count,[3],410
same,Population Apoptotic (%),[4],42%
same,Population Healthy Nuclei (%),[4],85%
same,Population Hoechst High Intensity Objects (%),[4],4%
same,Population Membrane Permeable-Phenotype (%),[4],0%
same,Population Mitochondria Different-Phenotype (%),[4],53%
same,Population Mitotic Cells (%),[4],57%
same,Population Normal (%),[4],95%
same,Population Pyknosed Nuclei (%),[4],8%
same,Population Tubulin-Different-Phenotype (%),[4],28%
same,Total Cell Count,[4],491
same,Population Apoptotic (%),[5],22%
same,Population Fragmented Nuclei (%),[5],9%
same,Population Healthy Nuclei (%),[5],80%
same,Population Hoechst High Intensity Objects (%),[5],1%
same,Population Membrane Permeable-Phenotype (%),[5],0%
same,Population Mitochondria Different-Phenotype (%),[5],21%
same,Population Mitotic Cells (%),[5],77%
same,Population Normal (%),[5],98%
same,Population Pyknosed Nuclei (%),[5],10%
same,Population Tubulin-Different-Phenotype (%),[5],14%
same,Total Cell Count,[5],479
same,Population Apoptotic (%),[6],26%
same,Population Fragmented Nuclei (%),[6],10%
same,Population Hoechst High Intensity Objects (%),[6],8%
same,Population Mitochondria Different-Phenotype (%),[6],37%
same,Population Mitotic Cells (%),[6],73%
same,Population Normal (%),[6],91%
same,Population Pyknosed Nuclei (%),[6],9%
same,Population Tubulin-Different-Phenotype (%),[6],16%
same,Total Cell Count,[6],486
same,Population Apoptotic (%),[7],24%
same,Population Fragmented Nuclei (%),[7],8%
same,Population Healthy Nuclei (%),[7],77%
same,Population Hoechst High Intensity Objects (%),[7],5%
same,Population Membrane Permeable-Phenotype (%),[7],0%
same,Population Mitochondria Different-Phenotype (%),[7],31%
same,Population Mitotic Cells (%),[7],75%
same,Population Normal (%),[7],94%
same,Population Pyknosed Nuclei (%),[7],14%
same,Population Tubulin-Different-Phenotype (%),[7],34%
same,Total Cell Count,[7],486
same,Population Apoptotic (%),[8],32%
same,Population Fragmented Nuclei (%),[8],5%
same,Population Healthy Nuclei (%),[8],84%
same,Population Hoechst High Intensity Objects (%),[8],3%
same,Population Mitochondria Different-Phenotype (%),[8],36%
same,Population Mitotic Cells (%),[8],67%
same,Population Normal (%),[8],96%
same,Population Pyknosed Nuclei (%),[8],10%
same,Population Tubulin-Different-Phenotype (%),[8],21%
same,Total Cell Count,[8],612
same,Population Apoptotic (%),[9],13%
same,Population Fragmented Nuclei (%),[9],15%
same,Population Healthy Nuclei (%),[9],77%
same,Population Hoechst High Intensity Objects (%),[9],1%
same,Population Membrane Permeable-Phenotype (%),[9],1%
same,Population Mitochondria Different-Phenotype (%),[9],15%
same,Population Mitotic Cells (%),[9],86%
same,Population Normal (%),[9],98%
same,Population Pyknosed Nuclei (%),[9],6%
same,Population Tubulin-Different-Phenotype (%),[9],9%
same,Total Cell Count,[9],812
same,Population Apoptotic (%),[10],37%
same,Population Fragmented Nuclei (%),[10],16%
same,Population Healthy Nuclei (%),[10],78%
same,Population Hoechst High Intensity Objects (%),[10],3%
same,Population Membrane Permeable-Phenotype (%),[10],0%
same,Population Mitochondria Different-Phenotype (%),[10],18%
same,Population Mitotic Cells (%),[10],62%
same,Population Normal (%),[10],96%
same,Population Pyknosed Nuclei (%),[10],4%
same,Total Cell Count,[10],761
same,Population Apoptotic (%),[11],24%
same,Population Fragmented Nuclei (%),[11],14%
same,Population Healthy Nuclei (%),[11],76%
same,Population Hoechst High Intensity Objects (%),[11],2%
same,Population Membrane Permeable-Phenotype (%),[11],0%
same,Population Mitochondria Different-Phenotype (%),[11],18%
same,Population Mitotic Cells (%),[11],75%
same,Population Normal (%),[11],97%
same,Population Pyknosed Nuclei (%),[11],8%
same,Population Tubulin-Different-Phenotype (%),[11],17%
same,Total Cell Count,[11],702
same,Population Apoptotic (%),[12],35%
same,Population Healthy Nuclei (%),[12],79%
same,Population Hoechst High Intensity Objects (%),[12],1%
same,Population Membrane Permeable-Phenotype (%),[12],1%
same,Population Mitochondria Different-Phenotype (%),[12],14%
same,Population Mitotic Cells (%),[12],64%
same,Population Normal (%),[12],98%
same,Population Pyknosed Nuclei (%),[12],6%
same,Population Tubulin-Different-Phenotype (%),[12],11%
same,Total Cell Count,[12],860
